What was measured:
Assay type in all cases: functional
Rattus norvegicus [1] = species: Rattus norvegicus; test: Percent inhibition of formation of compound upon incubation of 15 with phenobarbit-induced rat liver microsomal fraction in hypoxic condition in presence of pCMBA at a concentration of 0 mM
Outline: (§1)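 Phenobarbital-induced rat liver microsomes; inhibitors SKF-525A (in methanol) or pCMBA (in DMF) at 0–4 mM final. pCMBA preincubated 30 min before NADPH; SKF-525A incubated 15 min with microsomes and NADPH. Hypoxic samples nitrogen-purged. Substrate 2.5 mM added, 30 min at 37 °C. Ketone metabolite by HPLC at 254 nm as percent of substrate; % inhibition relative to no inhibitor. Mean of two experiments.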

Rattus norvegicus [2] = species: Rattus norvegicus; test: Percent formation of compound upon incubation of 15 with phenobarbit-induced rat liver microsomal fraction in hypoxic condition in presence of pCMBA at a concentration of 1 mM; outline: as §1
Rattus norvegicus [3] = species: Rattus norvegicus; test: Percent formation of compound upon incubation of 15 with phenobarbit-induced rat liver microsomal fraction in oxic condition in presence of SKF-525A at a concentration of 1 mM; outline: as §1
Rattus norvegicus [4] = species: Rattus norvegicus; test: Tested for formation of compound upon incubation of compound 15 for 30 minutes with rat liver microsomal fractions in hypoxic condition in the presence of NADPH
Outline: (§2)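 Phenobarbital-induced rat liver S-9, microsomal or cytosolic fraction with 5 mM cofactor (NADPH, NADH, benzaldehyde or 2-hydroxypyrimidine) or none. Substrate 2.5 mM final, added from methanol/water 50:50. Hypoxic vials purged with nitrogen 15–20 min. 30 min at 37 °C, quenched with ice-cold methanol. Ketone metabolite by HPLC at 254 nm as percent of equimolar substrate.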

Rattus norvegicus [5] = species: Rattus norvegicus; test: Tested for formation of compound upon incubation of compound 15 for 30 minutes with rat liver cystolic fractions in oxic condition in the presence of NADPH; outline: as §2
Rattus norvegicus [6] = species: Rattus norvegicus; test: Tested for formation of compound upon incubation of compound 15 for 30 minutes with rat liver subcellular fractions in hypoxic condition in the presence of 2-hydroxypyrimidine; outline: as §2
Rattus norvegicus [7] = species: Rattus norvegicus; test: Tested for formation of compound upon incubation of compound 15 for 30 minutes with rat liver cystolic fractions in hypoxic condition in the absence of cofactor; outline: as §2
Homo sapiens = species: Homo sapiens; test: Percent formation of compound upon incubation of 15 for 60 minutes with human P450 reductase microsomes in hypoxic condition in presence of NADPH and pCMBA at a concentration of 2 mM
Outline: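 Human or rat P450 reductase microsomes at 1 mg/mL protein, substrate 0.25 mM and cofactor 0.5 mM; pCMBA 2 mM where stated. Anaerobic samples purged with nitrogen 15–20 min in septum-sealed vials. 60 min at 37 °C, stopped with ice-cold methanol. Ketone metabolite quantified by HPLC (C-18, methanol/water 50:50, UV 254 nm) as percent of equimolar substrate. Mean of two experiments.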

Rattus norvegicus [8] = species: Rattus norvegicus; test: Percent formation of compound upon incubation of 15 with phenobarbit-induced rat liver microsomal fraction in hypoxic condition in presence of pCMBA at a concentration of 4 mM; outline: as §1
Rattus norvegicus [9] = species: Rattus norvegicus; test: Tested for formation of compound upon incubation of compound 15 for 30 minutes with rat liver cystolic fractions in hypoxic condition in the presence of NADPH; outline: as §2
Rattus norvegicus [10] = species: Rattus norvegicus; test: Percent formation of compound upon incubation of 15 with phenobarbit-induced rat liver microsomal fraction in oxic condition in presence of pCMBA at a concentration of 1 mM; outline: as §1
Rattus norvegicus [11] = species: Rattus norvegicus; test: Tested for formation of compound upon incubation of compound 15 for 30 minutes with rat liver subcellular fractions in hypoxic condition in the presence of NADH; outline: as §2
Rattus norvegicus [12] = species: Rattus norvegicus; test: Tested for formation of compound upon incubation of compound 15 for 30 minutes with rat liver cystolic fractions in oxic condition in the absence of cofactor; outline: as §2
Rattus norvegicus [13] = species: Rattus norvegicus; test: Percent inhibition of formation of compound upon incubation of 15 with phenobarbit-induced rat liver microsomal fraction in hypoxic condition in presence of pCMBA at a concentration of 1 mM; outline: as §1
Rattus norvegicus [14] = species: Rattus norvegicus; test: Percent formation of compound upon incubation of 15 with phenobarbit-induced rat liver microsomal fraction in oxic condition in presence of SKF-525A at a concentration of 0 mM; outline: as §1
Rattus norvegicus [15] = species: Rattus norvegicus; test: Percent inhibition of formation of compound upon incubation of 15 with phenobarbit-induced rat liver microsomal fraction in oxic condition in presence of SKF-525A at a concentration of 2 mM; outline: as §1
Rattus norvegicus [16] = species: Rattus norvegicus; test: Percent formation of compound upon incubation of 15 with phenobarbit-induced rat liver microsomal fraction in oxic condition in presence of SKF-525A at a concentration of 4 mM; outline: as §1
Rattus norvegicus [17] = species: Rattus norvegicus; test: Tested for formation of compound upon incubation of compound 15 for 30 minutes with rat liver subcellular fractions in hypoxic condition in the presence of benzaldehyde; outline: as §2
Rattus norvegicus [18] = species: Rattus norvegicus; test: Percent formation of compound upon incubation of 15 with phenobarbit-induced rat liver microsomal fraction in hypoxic condition in presence of pCMBA at a concentration of 0 mM; outline: as §1
Rattus norvegicus [19] = species: Rattus norvegicus; test: Tested for formation of compound upon incubation of compound 15 for 30 minutes with rat liver subcellular fractions in oxic condition in the presence of NADPH
Outline: (§3)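 Phenobarbital-induced rat liver S-9 fraction (2 mL) with 5 mM cofactor (NADPH, NADH, benzaldehyde or 2-hydroxypyrimidine), substrate 2.5 mM final, added in methanol/water 50:50; aerobic, 30 min at 37 °C. Quenched with ice-cold methanol, proteins spun down, supernatant analysed by reverse-phase C-18 HPLC, UV 254 nm; ketone metabolite given as percent of equimolar substrate; three experiments.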

Rattus norvegicus [20] = species: Rattus norvegicus; test: Percent formation of compound upon incubation of 15 with phenobarbit-induced rat liver microsomal fraction in hypoxic condition in presence of pCMBA at a concentration of 2 mM; outline: as §1
Rattus norvegicus [21] = species: Rattus norvegicus; test: Percent inhibition of formation of compound upon incubation of 15 with phenobarbit-induced rat liver microsomal fraction in hypoxic condition in presence of pCMBA at a concentration of 2 mM; outline: as §1
Rattus norvegicus [22] = species: Rattus norvegicus; test: Percent inhibition of formation of compound upon incubation of 15 with phenobarbit-induced rat liver microsomal fraction in oxic condition in presence of pCMBA at a concentration of 0 mM; outline: as §1
Rattus norvegicus [23] = species: Rattus norvegicus; test: Tested for formation of compound upon incubation of compound 15 for 30 minutes with rat liver subcellular fractions in hypoxic condition in the presence of NADPH; outline: as §2
Rattus norvegicus [24] = species: Rattus norvegicus; test: Percent formation of compound upon incubation of 15 with phenobarbit-induced rat liver microsomal fraction in oxic condition in presence of pCMBA at a concentration of 0 mM; outline: as §1
Rattus norvegicus [25] = species: Rattus norvegicus; test: Tested for formation of compound upon incubation of compound 15 for 30 minutes with rat liver subcellular fractions in oxic condition in the presence of 2-hydroxypyrimidine; outline: as §3
Rattus norvegicus [26] = species: Rattus norvegicus; test: Percent inhibition of formation of compound upon incubation of 15 with phenobarbit-induced rat liver microsomal fraction in hypoxic condition in presence of SKF-525A at a concentration of 1 mM; outline: as §1
Rattus norvegicus [27] = species: Rattus norvegicus; test: Tested for formation of compound upon incubation of compound 15 for 30 minutes with uninduced rat liver S-9 fractions in hypoxic condition in the presence of NADPH
Outline: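 Uninduced rat liver S-9 (22.5 mg/mL protein, 2 mL) with 5 mM NADPH or no cofactor, substrate 2.5 mM final; hypoxic samples nitrogen-purged 15–20 min in septum-sealed vials, else aerobic; 30 min at 37 °C. Methanol quench, centrifugation, C-18 HPLC with UV 254 nm; metabolite as percent of equimolar substrate. NADPH runs three experiments, no-cofactor runs two.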

CCC(=O)c1ccccc1O
inhibition (Rattus norvegicus [1]): 0% | Formation (Rattus norvegicus [2]): 0.7% | Formation (Rattus norvegicus [3]): 36.9% | Formation (Rattus norvegicus [4]): 93% | Formation (Rattus norvegicus [5]): 0.7% | Formation (Rattus norvegicus [6]): 0.5% | Formation (Rattus norvegicus [7]): 1.4% | Formation (Homo sapiens): 0.6% | Formation (Rattus norvegicus [8]): 0.5% | Formation (Rattus norvegicus [9]): 3.6% | Formation (Rattus norvegicus [10]): 0.5% | Formation (Rattus norvegicus [11]): 28.5% | Formation (Rattus norvegicus [12]): 0.4% | inhibition (Rattus norvegicus [13]): 99% | Formation (Rattus norvegicus [14]): 44.9% | inhibition (Rattus norvegicus [15]): 14% | Formation (Rattus norvegicus [16]): 26.9% | Formation (Rattus norvegicus [17]): 2% | Formation (Rattus norvegicus [18]): 93.2% | Formation (Rattus norvegicus [19]): 80.9% | Formation (Rattus norvegicus [20]): 1.2% | inhibition (Rattus norvegicus [21]): 99% | inhibition (Rattus norvegicus [22]): 0% | Formation (Rattus norvegicus [23]): 88.5% | Formation (Rattus norvegicus [24]): 68.8% | Formation (Rattus norvegicus [25]): 0.6% | inhibition (Rattus norvegicus [26]): 23% | Formation (Rattus norvegicus [27]): 9.4%
